# Compounds with a hit are over-represented: about 1.5% of the library has one in this group of screens.
# APJ antag: APJ receptor antagonism; CHO-K1 APJ beta-arrestin complementation, luminescence; inhibition, % at 20 µM; 0.32% of 330,000 active;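 active = inhibition above about 40% at 20 µM, limit read from the data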;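 also: cells challenged with 10 nM apelin-13 agonist together with compound; plate controls were apelin-13 plus DMSO wells for no effect and DMSO wells lacking apelin-13 for full effect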
# EBI2 block: antagonists of human EBI2 receptor; P32249; 0.81% of 360,000 active; inhibition, % at 5 µM; EBI2 beta-arrestin recruitment, luminescence, 7a,25-OHC stimulated; in the data active = inhibition above about 38%;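 also: enzyme fragment complementation signal reports receptor beta-arrestin coupling in cells; 0% = agonist plus DMSO wells and 100% = wells without agonist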
# CCR6 antagonist: antagonists of human CCR6 receptor; P51684; inhibition, % at 20 µM; 0.49% of 340,000 active; AID 493098; CHO-K1 CCR6 PathHunter beta-arrestin, luminescence, CCL20-stimulated;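 active = compounds whose inhibition of the agonist-driven luminescence signal at 20 µM reaches about 50%, limit read from the data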;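 also: cells stimulated with CCL20 at 14 nM final; plate controls were DMSO with CCL20 for no effect and DMSO without agonist for full effect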
# APJ ag: agonists of human APJ apelin receptor | P35414 | CHO-K1 APJ PathHunter beta-arrestin, luminescence; 0% DMSO wells, 100% apelin | activation, % at 20 µM | 0.11% of 330,000 active;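 active = activation more than six SD over the plate average, tested at 20 µM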;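 also: 0% = DMSO alone and 100% = apelin-13 at 10 nM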
#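 Incubation: overnight seeding, 90 min compound at 25 °C, 1 h detection; test system: PathHunter CHO-K1 APJ (AGTRL-1) beta-arrestin reporter cells; amount: 1000 cells/well; doses: one dose, 20 µM compound, 1% DMSO; measured by: beta-gal luminescence; measure: agonist-driven arrestin binding to APJ; benchmarks: negative DMSO alone, positive Apelin-13 at 10 nM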
# CXCR6 block: CXCR6 (human) receptor inhibition; O00574; CHO-K1 PathHunter CXCR6 beta-arrestin, luminescence; inhibition, % at 20 µM; 0.36% of 360,000 active; AID 602244; in the data active = inhibition above about 34%, passing the limit was not always enough;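 also: antagonist mode with CXCL16 agonist at 10 nM final; 0% = 10 nM CXCL16 with DMSO and 100% = unstimulated wells without agonist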
# Target sequence (O00574 whole entry, looked up): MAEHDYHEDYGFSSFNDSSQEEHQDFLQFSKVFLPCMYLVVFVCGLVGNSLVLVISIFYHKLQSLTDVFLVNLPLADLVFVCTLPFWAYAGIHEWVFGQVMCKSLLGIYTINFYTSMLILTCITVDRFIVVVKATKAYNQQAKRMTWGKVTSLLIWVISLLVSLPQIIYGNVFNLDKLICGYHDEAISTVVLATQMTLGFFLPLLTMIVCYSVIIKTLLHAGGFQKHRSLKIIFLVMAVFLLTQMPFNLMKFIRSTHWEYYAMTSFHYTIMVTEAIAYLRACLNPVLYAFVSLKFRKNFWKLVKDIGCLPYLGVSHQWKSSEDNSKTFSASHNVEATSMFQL
# EBI2 antag conf: confirmation of human EBI2 receptor antagonists. shares compounds with EBI2 block. EBI2 beta-arrestin luminescence, 7a,25-OHC antagonism. inhibition, % at 5 µM. 29% of 2,400 active. AID 651997;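 active = inhibition of at least 50%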
# EBI2 agonist: EBI2 agonism counter-screen. shares compounds with EBI2 block. EBI2-expressing cells, agonist mode, luminescence, 60 min; 0% vehicle, 100% 7α,25-dihydroxycholesterol control. activation, % at 5 µM. 2,400 tested, under 10 active;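 active = activation of at least 50%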
# bGal cs: counter-screen for EBI2 antagonists: E. coli beta-galactosidase inhibition; shares compounds with EBI2 block; purified beta-galactosidase, luminescent Galacton Star, 15 min; inhibition, % at 5 µM; 1% of 2,400 active;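 active = replicate-average signal at least 3 plate SD below neutral wells, shown as high inhibition, flagging enzyme-inhibiting false positives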;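 also: 0% = DMSO wells with enzyme and 100% = wells lacking enzyme; higher means stronger loss of beta-gal luminescence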
# * = called active by the depositor; nt = no result shown.
SMILES,APJ antag,EBI2 block,CCR6 antagonist,APJ ag,CXCR6 block,EBI2 antag conf,EBI2 agonist,bGal cs
Cc1oc2c(c(=O)c1C)C(=O)CC(c1ccccc1)C2 (stereo unspecified),7.0,-3.6,-3.6,-4.5,13.6,nt,nt,nt
COC(=O)CSc1nnc([C@H](Cc2ccccc2)NC(=O)OC(C)(C)C)o1,-15.0,-1.2,-2.3,0.5,-2.5,nt,nt,nt
CCOC(=O)C1=C(O)/C(=C/c2cc(OC)c(OC)c(OC)c2)SC1=Nc1ccc(OC)cc1,12.6,62.3*,-14.3,1.2,0.4,54.7*,-1.9,-11.7
S=C(Nc1ccccc1)Nc1ccc2cn[nH]c2c1,-1.8,3.0,-8.3,2.3,-8.1,nt,nt,nt
N/C(=N\OC(=O)c1ccccc1)c1ccncc1,-58.5,-6.8,-9.2,3.6,-0.9,nt,nt,nt
CC(C)(C)c1ccc(Cn2cnc(-c3ccc([N+](=O)[O-])cc3)c2)cc1,-10.5,50.6*,14.1,-2.3,3.5,23.3,0.6,5.7
CC(C(=O)NC(C)(C)C)n1c(C(c2ccccc2)c2ccccc2)nc2ccccc21 (stereo unspecified),nt,1.0,nt,nt,nt,nt,nt,nt
Cc1cccc(NC(=O)c2sc(Cl)nc2C)c1C,-17.4,3.4,11.9,-1.6,3.6,nt,nt,nt
CCCCCCN1CCN(C2CN(Cc3cn(Cc4cccc(C(F)(F)F)c4)nn3)S(=O)(=O)C2)CC1 (stereo unspecified),nt,2.7,nt,nt,5.3,nt,nt,nt
O=C(NC(c1ccc(F)cc1)c1ccc2ccccc2n1)C1CCN(CCOc2ccc(Cl)cc2)CC1 (stereo unspecified),nt,72.7*,nt,nt,8.1,51.5*,1.3,4.4
COC(=O)c1[nH]c2cc(OC)ccc2c1NC(=O)CN1CCN(c2cccc(C)c2)C(C)C1 (stereo unspecified),-10.0,72.5*,10.4,-7.5,6.9,69.7*,-1.5,-7.3
Cc1[nH]c2ccc(C(=O)N3CCN(c4ccccn4)CC3)cc2c1C,10.6,41.1*,13.1,2.5,1.6,38.8,0.6,8.2
CCOC(=O)[C@H](C)N1[C@H](C)[C@H](c2ccccc2)Oc2ccc(Cl)cc2S1(=O)=O,nt,46.0*,30.1,nt,1.8,22.2,-1.2,-14.1
CN(C)N=Nc1ccc(-c2cn(Cc3ccccc3)cn2)cc1,-26.5,45.3*,-13.9,-0.5,0.8,38.8,0.6,0.5
c1ccc(-c2noc(CC3CCCCC3)n2)nc1,7.6,-14.1,-9.3,-1.7,-1.7,nt,nt,nt
COc1ccccc1N1CCN(C(=O)c2cc3cc(C)ccc3[nH]2)CC1,13.3,93.5*,6.1,-3.6,-5.9,80.1*,1.0,2.6
O=C1/C(=C\c2ccc(Cl)cc2)CCC1CNc1ccc(Cl)cc1 (stereo unspecified),nt,46.6*,17.4,nt,3.0,11.3,0.6,7.9
CCCn1c(N)c(N(CCOC)C(=O)CSc2c(Cl)cccc2Cl)c(=O)[nH]c1=O,3.0,-0.6,11.8,-2.6,3.5,nt,nt,nt
CCOC(=O)c1cnn(-c2nc(-c3cccc(F)c3)cs2)c1C(F)(F)F,5.0,47.7*,8.9,-2.3,-1.2,42.6,1.9,3.2
COc1cc(/C=C(\C#N)C(=O)NC2CCCCC2C)ccc1OS(=O)(=O)c1ccc(C)cc1 (stereo unspecified),3.6,62.5*,12.2,2.4,-3.2,68.9*,0.5,-2.9
CCOC(=O)[C@]12CCC=C1N(Cc1cccc3ccccc13)C(=O)[C@H](CC(=O)NCCCOC)C2,nt,-4.4,nt,nt,-1.1,nt,nt,nt
C=CCn1c(C)c(C(C)=O)c(N2CCN(C(c3ccccc3)c3ccccc3)CC2)nc1=S,20.1,53.9*,23.5,-1.9,12.8,23.8,0.8,2.9
CC(C)OC(=O)CSc1nnc(-c2cnccn2)n1-c1ccccc1,-19.7,-7.7,-4.9,-2.7,6.7,nt,nt,nt
O=C(CCN1C(=O)c2ccc([N+](=O)[O-])cc2C1=O)Nc1ccccc1C(=O)O,-52.4,-8.1,-12.5,3.0,-25.8,nt,nt,nt
O=C(/C=C/c1ccccc1)N1CCC(Cc2ccccc2)CC1,-4.1,89.5*,9.3,-1.5,-11.2,77.5*,-1.1,-20.2
